In assay [1] the target is Tyrosine-protein kinase HCK (Homo sapiens) (UniProt P08631). The assay is described as follows: Inhibition of HCK (unknown origin) transfected in mouse Ba/F3 cells at 5 uM after 24 hrs. The class given is cell-based. To be noted: BaF3. The method, boiled down: (§1)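 Kinase specificity panel: each Ba/F3 line transformed with one of 24 tyrosine kinases depends on that kinase to grow. Cells were given compound at 1 or 5 µM for 24 h, with DMSO as comparator. Percentage growth was read by ATP-lite luminescence and reported as mean ± SEM.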
Sequence of Tyrosine-protein kinase HCK (Homo sapiens) (P08631 2-526 limits assumed): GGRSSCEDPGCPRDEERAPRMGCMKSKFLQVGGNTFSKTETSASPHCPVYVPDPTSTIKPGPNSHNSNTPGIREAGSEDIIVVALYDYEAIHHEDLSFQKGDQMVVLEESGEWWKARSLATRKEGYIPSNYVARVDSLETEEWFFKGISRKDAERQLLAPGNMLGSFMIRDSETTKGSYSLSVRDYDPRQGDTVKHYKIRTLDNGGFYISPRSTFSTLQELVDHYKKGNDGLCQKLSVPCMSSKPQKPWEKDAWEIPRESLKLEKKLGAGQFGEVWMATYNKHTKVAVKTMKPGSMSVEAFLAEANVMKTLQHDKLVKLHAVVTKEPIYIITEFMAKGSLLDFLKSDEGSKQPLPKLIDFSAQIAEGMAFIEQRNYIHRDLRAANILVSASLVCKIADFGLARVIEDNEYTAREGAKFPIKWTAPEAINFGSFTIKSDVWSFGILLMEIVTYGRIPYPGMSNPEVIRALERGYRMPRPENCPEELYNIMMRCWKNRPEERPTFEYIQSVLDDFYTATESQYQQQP

Assay [2] concerns BaF3. The assay is described as follows: Cytotoxicity against mouse BA/F3 cells transfected with FLT3-ITD-G697R at 1 uM after 24 hrs by plate reader analysis. The class given is functional, cell-based.
The target of assay [3] is T1, Ephrin type-A receptor 1 (Homo sapiens) (UniProt P21709).
T1 sequence (whole entry): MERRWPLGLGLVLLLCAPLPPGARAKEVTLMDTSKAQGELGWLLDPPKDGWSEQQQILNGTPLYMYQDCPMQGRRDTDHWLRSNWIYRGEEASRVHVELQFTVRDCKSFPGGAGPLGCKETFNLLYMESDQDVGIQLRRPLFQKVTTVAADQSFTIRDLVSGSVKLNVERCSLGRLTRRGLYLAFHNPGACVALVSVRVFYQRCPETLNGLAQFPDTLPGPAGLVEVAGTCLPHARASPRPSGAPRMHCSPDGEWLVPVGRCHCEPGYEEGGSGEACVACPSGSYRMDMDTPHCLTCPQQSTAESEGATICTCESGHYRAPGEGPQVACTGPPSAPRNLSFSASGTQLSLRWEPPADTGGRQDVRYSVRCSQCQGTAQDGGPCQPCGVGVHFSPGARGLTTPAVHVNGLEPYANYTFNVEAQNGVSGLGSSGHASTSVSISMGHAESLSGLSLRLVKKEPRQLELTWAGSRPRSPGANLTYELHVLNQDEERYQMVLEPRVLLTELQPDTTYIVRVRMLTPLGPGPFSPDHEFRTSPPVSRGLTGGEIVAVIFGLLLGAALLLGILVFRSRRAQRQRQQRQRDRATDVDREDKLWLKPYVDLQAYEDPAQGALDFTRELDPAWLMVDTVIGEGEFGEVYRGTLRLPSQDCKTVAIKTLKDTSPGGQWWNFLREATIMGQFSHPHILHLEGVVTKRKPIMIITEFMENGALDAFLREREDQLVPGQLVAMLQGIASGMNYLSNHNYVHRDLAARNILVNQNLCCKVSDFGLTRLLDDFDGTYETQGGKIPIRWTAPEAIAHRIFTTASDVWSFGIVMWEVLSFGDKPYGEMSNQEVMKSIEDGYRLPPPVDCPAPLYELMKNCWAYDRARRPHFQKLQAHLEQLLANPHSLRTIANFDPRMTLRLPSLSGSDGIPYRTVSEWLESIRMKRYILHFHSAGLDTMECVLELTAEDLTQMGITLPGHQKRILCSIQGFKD
Briefly: Inhibition of EPHA1 (unknown origin) transfected in mouse Ba/F3 cells at 5 uM after 24 hrs. The class given is cell-based. To be noted: BaF3. The method, boiled down: as §1

Assay [4] deals with Ephrin type-A receptor 7 (Homo sapiens) (UniProt Q15375). The assay is described as follows: Inhibition of EPHA7 (unknown origin) transfected in mouse Ba/F3 cells at 5 uM after 24 hrs. To be noted: BaF3. The class given is cell-based. The method, boiled down:
as §1

The subject of assay [5] is BaF3. The assay is described as follows: Cytotoxicity against mouse BA/F3 cells transfected with FLT3-ITD-F691l at 1 uM after 24 hrs by plate reader analysis. The class given is functional, cell-based.
The target of assay [6] is Ephrin type-A receptor 2 (Homo sapiens) (UniProt P29317). The assay is described as follows: Inhibition of EPHA2 (unknown origin) transfected in mouse Ba/F3 cells at 5 uM after 24 hrs. The class given is cell-based. To be noted: BaF3. The method, boiled down: as §1
Sequence of Ephrin type-A receptor 2 (Homo sapiens) (P29317 whole entry): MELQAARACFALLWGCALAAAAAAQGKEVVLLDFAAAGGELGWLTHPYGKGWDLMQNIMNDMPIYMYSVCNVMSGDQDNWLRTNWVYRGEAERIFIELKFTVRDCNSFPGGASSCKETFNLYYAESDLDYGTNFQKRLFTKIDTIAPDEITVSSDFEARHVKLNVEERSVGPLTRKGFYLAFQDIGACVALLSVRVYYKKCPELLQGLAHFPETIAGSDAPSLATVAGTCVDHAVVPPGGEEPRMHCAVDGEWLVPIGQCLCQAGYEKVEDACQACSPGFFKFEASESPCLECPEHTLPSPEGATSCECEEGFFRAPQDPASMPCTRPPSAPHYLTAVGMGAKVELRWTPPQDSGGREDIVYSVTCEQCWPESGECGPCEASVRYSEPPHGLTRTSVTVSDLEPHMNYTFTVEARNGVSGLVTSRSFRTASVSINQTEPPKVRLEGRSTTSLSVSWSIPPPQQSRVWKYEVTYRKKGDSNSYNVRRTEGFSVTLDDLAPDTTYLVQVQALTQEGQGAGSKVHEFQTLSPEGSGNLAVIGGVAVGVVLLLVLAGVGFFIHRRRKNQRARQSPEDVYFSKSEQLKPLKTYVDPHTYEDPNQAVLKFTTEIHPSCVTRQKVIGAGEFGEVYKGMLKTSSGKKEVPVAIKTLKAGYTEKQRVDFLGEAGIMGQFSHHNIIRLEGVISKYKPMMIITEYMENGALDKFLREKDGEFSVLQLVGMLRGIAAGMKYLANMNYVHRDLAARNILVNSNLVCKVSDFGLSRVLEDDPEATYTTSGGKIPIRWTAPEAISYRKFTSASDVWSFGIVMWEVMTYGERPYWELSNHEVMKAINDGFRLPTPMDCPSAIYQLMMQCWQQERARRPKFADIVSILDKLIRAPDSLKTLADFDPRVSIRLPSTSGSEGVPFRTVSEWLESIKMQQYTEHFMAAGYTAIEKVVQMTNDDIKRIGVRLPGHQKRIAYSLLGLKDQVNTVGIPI
Assay [7] addresses T2, Tyrosine-protein kinase receptor TYRO3 (Homo sapiens) (UniProt Q06418).
T2 sequence (whole entry): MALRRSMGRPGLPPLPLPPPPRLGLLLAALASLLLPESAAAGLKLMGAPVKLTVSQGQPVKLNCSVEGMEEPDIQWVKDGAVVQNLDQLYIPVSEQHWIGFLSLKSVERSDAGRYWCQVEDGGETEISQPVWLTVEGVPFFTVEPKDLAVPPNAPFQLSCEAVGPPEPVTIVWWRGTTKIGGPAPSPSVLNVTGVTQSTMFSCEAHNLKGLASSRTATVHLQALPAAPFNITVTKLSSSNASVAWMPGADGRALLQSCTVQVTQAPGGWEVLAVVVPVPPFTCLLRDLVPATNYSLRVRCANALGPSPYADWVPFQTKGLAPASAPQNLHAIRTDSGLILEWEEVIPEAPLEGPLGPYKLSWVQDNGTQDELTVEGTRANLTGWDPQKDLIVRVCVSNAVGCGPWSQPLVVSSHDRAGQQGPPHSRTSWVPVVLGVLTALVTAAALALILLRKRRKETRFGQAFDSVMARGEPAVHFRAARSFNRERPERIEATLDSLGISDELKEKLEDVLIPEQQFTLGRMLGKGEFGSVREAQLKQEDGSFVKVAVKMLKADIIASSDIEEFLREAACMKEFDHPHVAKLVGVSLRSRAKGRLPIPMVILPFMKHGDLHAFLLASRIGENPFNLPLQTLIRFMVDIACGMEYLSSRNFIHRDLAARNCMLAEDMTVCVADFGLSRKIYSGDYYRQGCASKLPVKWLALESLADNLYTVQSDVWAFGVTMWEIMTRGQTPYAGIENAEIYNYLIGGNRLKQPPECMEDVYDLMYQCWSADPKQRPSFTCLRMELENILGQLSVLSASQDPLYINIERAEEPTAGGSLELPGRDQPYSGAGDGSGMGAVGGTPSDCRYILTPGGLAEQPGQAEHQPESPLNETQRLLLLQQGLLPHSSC
Briefly: Inhibition of TYRO3 (unknown origin) transfected in mouse Ba/F3 cells at 5 uM after 24 hrs. The class given is cell-based. To be noted: BaF3.

Calls of active or inactive are those of the source. The calls are words filed in the database; no cut-off is given here.

Sequence of Ephrin type-A receptor 7 (Homo sapiens) (Q15375 28-998 limits assumed): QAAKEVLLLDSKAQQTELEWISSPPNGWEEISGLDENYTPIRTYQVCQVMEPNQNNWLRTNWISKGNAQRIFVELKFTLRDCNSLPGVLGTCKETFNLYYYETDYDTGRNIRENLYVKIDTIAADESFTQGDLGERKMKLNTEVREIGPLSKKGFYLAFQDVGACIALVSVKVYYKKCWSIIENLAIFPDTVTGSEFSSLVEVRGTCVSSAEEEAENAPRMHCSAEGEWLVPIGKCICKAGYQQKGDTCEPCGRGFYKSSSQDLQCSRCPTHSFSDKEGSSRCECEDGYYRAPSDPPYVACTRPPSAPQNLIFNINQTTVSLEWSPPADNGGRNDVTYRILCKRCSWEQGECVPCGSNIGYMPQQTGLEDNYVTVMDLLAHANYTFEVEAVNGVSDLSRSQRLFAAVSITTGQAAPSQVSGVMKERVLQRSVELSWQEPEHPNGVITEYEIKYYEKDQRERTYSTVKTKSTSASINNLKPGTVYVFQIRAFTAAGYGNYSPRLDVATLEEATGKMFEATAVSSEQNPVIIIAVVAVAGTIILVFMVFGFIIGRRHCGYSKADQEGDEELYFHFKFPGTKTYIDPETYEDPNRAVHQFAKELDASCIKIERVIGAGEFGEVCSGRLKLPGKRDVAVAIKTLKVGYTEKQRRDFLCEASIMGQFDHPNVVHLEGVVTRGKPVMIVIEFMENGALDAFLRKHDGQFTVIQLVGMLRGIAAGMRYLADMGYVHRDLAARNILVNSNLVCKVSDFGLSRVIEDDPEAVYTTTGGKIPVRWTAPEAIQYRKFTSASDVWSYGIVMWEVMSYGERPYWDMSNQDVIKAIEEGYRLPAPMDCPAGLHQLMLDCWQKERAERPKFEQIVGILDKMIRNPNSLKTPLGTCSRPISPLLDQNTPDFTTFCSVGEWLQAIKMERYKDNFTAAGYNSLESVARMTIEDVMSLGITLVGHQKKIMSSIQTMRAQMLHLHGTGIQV

As to `Cc1ccc(-n2cnc3cc(Nc4nnc(C)c5ccccc45)ccc32)cc1`, the inhibition result in assay [1], in assay [3], in assay [4], in assay [6] and in assay [7] was “inactive” each time. In addition, the result with BaF3 [2] and with BaF3 [5] was Active.

Regarding `COc1ccc(C(=O)Nc2cc(-c3ccccc3)[nH]n2)cc1`, the result in the assay with BaF3 [2] and in the assay with BaF3 [5] was Active.

As to `Fc1ccc(-c2n[nH]cc2-c2ccncc2)cc1Cl`, the inhibition result in assay [1], in assay [3], in assay [4], in assay [6] and in assay [7] was “inactive” in each case.
